Results pooled from the literature.
Each line is one published result; the experiments were not run side by side.
Target: Activin receptor type-2B (ACVR2B, Homo sapiens, UniProt Q13705)

`COc1cnc(Nc2cccc(S(N)(=O)=O)c2)nc1N1CCN(c2ccccc2)C(=O)C1` gave a remaining binding of 100% (binding, competition with immobilised ligand; 1 µM).
The remaining binding of `CC(=O)N1CCC(c2ccc(C(=O)NC(=N)N)cc2C(F)(F)F)CC1` is reported as 100% (binding, competition with immobilised ligand; 1 µM).
For `CCN1CCN(Cc2ccc(C(=O)Nc3ccc(C)c(Oc4ccc5c(c4)CC(=O)N5)c3)cc2C(F)(F)F)CC1`, the remaining binding was 100% (binding, competition with immobilised ligand; 1 µM).
`N[C@H]1CCN(c2nccc(-c3cnn4ncccc34)n2)C1` gave a remaining binding of 93% (binding, competition with immobilised ligand; 1 µM).
For `O=C(c1ccc(Nc2nccc(-c3cc4ccccc4s3)n2)cc1)N1CCC(N2CCCC2)CC1`, the remaining binding was 88% (binding, competition with immobilised ligand; 1 µM).
`Cc1cnn2ncc(-c3ccnc(N(C)C)n3)c2c1` has a remaining binding of 100% (binding, competition with immobilised ligand; 1 µM).
`O=C(NCC1CCOCC1)c1n[nH]cc1NC(=O)c1c(F)cccc1F` gave a remaining binding of 98% (binding, competition with immobilised ligand; 1 µM).
With `Nc1ncc2c(n1)-c1c([nH]c3ccc(C#CC4CC4)cc13)CCCC2` the remaining binding was 89% (binding, competition with immobilised ligand; 1 µM).
`O=C(NCCCN1CCOCC1)c1ccc(Nc2ncc(Cl)c(-c3ccc(Cl)s3)n2)cc1` has a remaining binding of 81% (binding, competition with immobilised ligand; 1 µM).
`CN(C)CC#Cc1ccc(OCCCc2sc(N3CCc4cccc(C(=O)Nc5nc6ccccc6s5)c4C3)nc2C(=O)O)c(F)c1` has a remaining binding of 100% (cell-free assay, competition with immobilised ligand; 1 µM).
For `CN(C)c1nccc(-c2cnn3ncccc23)n1`, the remaining binding was 85% (binding, competition with immobilised ligand; 1 µM).
`O=C(c1ccc(Nc2ncc(Cl)c(-c3ccc(Cl)s3)n2)cc1)N1CCC(N2CCCC2)CC1` has a remaining binding of 77% (binding, competition with immobilised ligand; 1 µM).
The remaining binding of `Cc1c[nH]c2nccc(Oc3c(F)cc(Nc4cc(Cl)nc(N)n4)cc3F)c12` is reported as 100% (cell-free assay, competition with immobilised ligand; 0.1 µM).
For `F[C@@H]1CCN(c2nccc(-c3cnn4ncccc34)n2)C1`, the remaining binding was 100% (binding; 1 µM).
With `CO[C@@H](C)c1c(Nc2ccc([C@@H](N(C)C(=O)C3CCS(=O)(=O)CC3)C(F)(F)F)cc2)cnc2cc(Cl)nn12` the remaining binding was 100% (cell-free assay, competition with immobilised ligand; 1 µM).
`CNC(=O)[C@@H]1CC[C@@H](n2c(-c3ccc4cnccc4c3)nc3ccc(C(=O)NCc4cccc(C(N)=O)c4)cc32)C1` gave a remaining binding of 100% (binding, competition with immobilised ligand; 1 µM).
`CN(C)c1ncc(F)c(-c2cnn3ncccc23)n1` gave a remaining binding of 95% (binding, competition with immobilised ligand; 1 µM).
With `O=C(Nc1cccnn1)N1CC(C/C=C/c2cncc(Oc3ccc(C(F)(F)F)cn3)n2)C1` the remaining binding was 98% (cell-free assay, competition with immobilised ligand; 1 µM).
`CN(C)c1nccc(-c2cnc3ncccn23)n1` has a remaining binding of 100% (binding; 1 µM).
`CN(C)C(=O)Cn1cc(-c2nc(C3(c4ccc(-c5cnc(N)nc5)cc4)CC3)no2)cn1` has a remaining binding of 96% (binding, competition with immobilised ligand; 1 µM).
